Active and inactive are the calls of the source. The calls are words filed in the database; no cut-off is given here.
Experiments:
HaCaT [1] = assay: Cytotoxicity against human HaCaT cells at 10 uM after 24 to 72 hrs by MTT assay; type: cell-based
Procedure, shortened: (§1)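 Cells cultured in DMEM with 10% FBS at 37 °C, 5% CO2. 2×10^4 cells seeded per well, exposed to 1 or 10 μM compound for 24, 48 and 72 h. MTT (0.5 mg/mL, phenol red-free DMEM) 3 h at 37 °C; formazan dissolved in acidic isopropanol. A570–A630 read; viability = test/control absorbance. Quadruplicate wells, three independent experiments.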

NCI-H1299 [2] = assay: Cytotoxicity against human NCI-H1299 cells at 1 uM after 72 hrs by MTT assay relative to control; type: functional; procedure, shortened: as §1
NCI-H1299 [3] = assay: Cytotoxicity against human NCI-H1299 cells at 10 uM after 72 hrs by MTT assay relative to control; type: functional; procedure, shortened: as §1
HaCaT [4] = assay: Cytotoxicity against human HaCaT cells assessed as reduction in cell viability at 1 uM after 24 hrs by MTT assay relative to control; type: cell-based; procedure, shortened: as §1
HaCaT [5] = assay: Cytotoxicity against human HaCaT cells at 10 uM after 48 hrs by MTT assay relative to control; type: cell-based; procedure, shortened: as §1
HaCaT [6] = assay: Cytotoxicity against human HaCaT cells assessed as reduction in cell viability at 10 uM after 24 hrs by MTT assay relative to control; type: cell-based; procedure, shortened: as §1
HaCaT [7] = assay: Cytotoxicity against human HaCaT cells at 1 to 10 uM after 72 hrs by MTT assay; type: cell-based; procedure, shortened: as §1
A-431 = assay: Cytotoxicity against human A431 cells after 72 hrs by MTT assay; type: functional, cell-based; conditions: A-431, 72 h; procedure, shortened: as §1

For `C=C1CC[C@H]2[C@](C)(CCC=C(C)C)[C@H](O)CC[C@]2(C)[C@@H]1Cc1c(O)c(C)c(C)oc1=O`, the Activity (HaCaT [1]) was “Toxic”.

`C=C1CC[C@H]2[C@](C)(CCC=C(C)C)[C@H](O)CC[C@]2(C)[C@@H]1C[C@@]1(C(=O)OC)OC(C)=C(C)C1=O` was tested, and the Activity (NCI-H1299 [2]) was 22%, the Activity (NCI-H1299 [3]) was 26% and the Activity (HaCaT [4]) was 40%. The Activity (HaCaT [5]) was “Toxic”, the Activity (HaCaT [6]) was 37% and the Activity (HaCaT [7]) was “Non-Toxic”. The IC50 (A-431) was 1000 nM.

For `C=C1CC[C@H]2[C@](C)(CCC=C(C)C)[C@H](O)CC[C@]2(C)[C@@H]1C[C@]1(C(=O)OC)OC(C)=C(C)C1=O`, the Activity (NCI-H1299 [2]) was “inactive”, the Activity (NCI-H1299 [3]) was “inactive” and the Activity (HaCaT [4]) was “Non-Toxic”. For the same compound, the Activity (HaCaT [5]) was “Toxic”, the Activity (HaCaT [6]) was “Non-Toxic” and the Activity (HaCaT [7]) was “Non-Toxic”.
